pKi: −log10 of the molar value.
How the values were obtained:
[1] = biological target: Kappa-type opioid receptor (Homo sapiens) (UniProt P41145); settings: 100 nM
[2] = biological target: Mu-type opioid receptor (Cavia porcellus) (UniProt P97266)
[3] = biological target: Kappa-type opioid receptor (Cavia porcellus) (UniProt P41144); experiment: Selectivity ratio is IC50 value of opioid receptor kappa to that of opioid receptor delta
[4] = biological target: Mu-type opioid receptor (Homo sapiens) (UniProt P35372); settings: 100 nM
[5] = biological target: Mu-type opioid receptor (Cavia porcellus) (UniProt P97266); experiment: Selectivity ratio is IC50 value of mu-opioid receptor to that of delta-opioid receptor
[6] = biological target: Kappa-type opioid receptor (Cavia porcellus) (UniProt P41144)
[7] = biological target: Delta-type opioid receptor (Mus musculus) (UniProt P32300); experiment: Antagonistic potency at opioid receptor delta (100 nM) (Ke =IC50 in the presence of antagonist divided by the control IC50 value); assay type: functional
Procedure, shortened: (§1)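 Electrically stimulated mouse vas deferens preparation, δ agonist DADLE. The antagonist was incubated with the tissue for 15 min before agonist testing. DADLE IC50 was measured with and without antagonist on the same preparation. IC50 ratio = IC50 with antagonist / control IC50. Ke = [antagonist]/(IC50 ratio − 1).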

[8] = biological target: Kappa-type opioid receptor (Cavia porcellus) (UniProt P41144); experiment: Selectivity ratio is Ki value of opioid receptor kappa to that of delta-opioid receptor
[9] = biological target: Delta-type opioid receptor (Mus musculus) (UniProt P32300); experiment: Antagonistic potency at opioid receptor delta (20 nM) (Ke =IC50 in the presence of antagonist divided by the control IC50 value); assay type: functional
Procedure, shortened: as §1

[10] = biological target: Mu-type opioid receptor (Homo sapiens) (UniProt P35372); experiment: Competitive inhibition of Morphine on Guinea pig ileal longitudinal muscle for the opioid receptor mu at 200 nM; assay type: functional
Procedure, shortened: (§2)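 Electrically stimulated guinea pig ileal longitudinal muscle, μ agonist morphine. The antagonist was preincubated for 15 min before agonist testing. Agonist IC50 was measured with and without antagonist on the same preparation. IC50 ratio = IC50 with antagonist / control IC50. Ke = [antagonist]/(IC50 ratio − 1).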

[11] = biological target: Kappa-type opioid receptor (Homo sapiens) (UniProt P41145); experiment: Competitive inhibition of Ethylketazocine on Guinea pig ileal longitudinal muscle for the opioid receptor kappa at 200 nM; assay type: functional
Procedure, shortened: as §2, with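 “κ” for “μ”, “ethylketazocine.” for “morphine.”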

[12] = biological target: Mu-type opioid receptor (Cavia porcellus) (UniProt P97266); experiment: Selectivity ratio is Ki value of mu-opioid receptor to that of delta-opioid receptor
[13] = biological target: Mu-type opioid receptor (Cavia porcellus) (UniProt P97266); experiment: Antagonistic potency at opioid receptor mu (200 nM) (Ke =IC50 in the presence of antagonist divided by the control IC50 value); assay type: functional
Procedure, shortened: as §2

[14] = biological target: Kappa-type opioid receptor (Cavia porcellus) (UniProt P41144); experiment: Antagonistic potency at opioid receptor kappa (200 nM) (Ke =IC50 in the presence of antagonist divided by the control IC50 value); assay type: functional
Procedure, shortened: as §2, with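 “κ” for “μ”, “ethylketazocine.” for “morphine.”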

[15] = biological target: Kappa-type opioid receptor (Cavia porcellus) (UniProt P41144); experiment: Antagonistic potency at opioid receptor kappa (20 nM) (Ke =IC50 in the presence of antagonist divided by the control IC50 value); assay type: functional
Procedure, shortened: as §2, with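 “κ” for “μ”, “ethylketazocine.” for “morphine.”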

[16] = biological target: Kappa-type opioid receptor (Homo sapiens) (UniProt P41145); experiment: Competitive inhibition of Ethylketazocine on Guinea pig ileal longitudinal muscle for the opioid receptor kappa at 20 nM; assay type: functional
Procedure, shortened: as §2, with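 “κ” for “μ”, “ethylketazocine.” for “morphine.”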

[17] = biological target: Kappa-type opioid receptor (Cavia porcellus) (UniProt P41144); experiment: Selectivity ratio is IC50 value of opioid receptor kappa to that of delta-opioid receptor
Mu-type opioid receptor = Mu-type opioid receptor (Cavia porcellus, UniProt P97266); experiment: Compound was evaluated for the binding affinity to Opioid receptor mu using [3H]DAMGO as radioligand in guinea pig brain membrane; assay type: cell membranes
[18] = biological target: Delta-type opioid receptor (Mus musculus) (UniProt P32300); experiment: Antagonistic potency at opioid receptor delta (200 nM) (Ke =IC50 in the presence of antagonist divided by the control IC50 value); assay type: functional
Procedure, shortened: as §1

[19] = biological target: Kappa-type opioid receptor (Cavia porcellus, UniProt P41144); experiment: Compound was evaluated for the binding affinity to opioid receptor kappa using [3H]-EK as radioligand in guinea pig brain membrane; assay type: cell membranes
Procedure, shortened: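 Radioligand displacement in guinea pig brain membranes, modified from an earlier published method. [3H]EK was used with 1 μM DAMGO present to block μ sites.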

Oc1ccc2c3c1O[C@H]1c4nc5ccccc5cc4C[C@@]4(O)[C@@H](C2)N(CC2CC2)CC[C@]314
IC50 ratio [1]: 7.5 | Ke [2]: 11 | Ratio [3]: 8 | IC50 ratio [4]: 9.9 | Ratio [5]: 6 | Ke [6]: 15.4 | Ke [7]: 1.9

Oc1ccc2c3c1O[C@H]1c4nc5ccccc5nc4C[C@@]4(O)[C@@H](C2)N(CC2CC2)CC[C@]314
Ratio [8]: 227 | Ke [9]: 1.9 | Ratio [3]: 5 | IC50 ratio [10]: 37 | Ratio [5]: 3 | IC50 ratio [11]: 21 | Ratio [12]: 9 | Ke [13]: 5.5 | Ke [14]: 10

Oc1ccc2c3c1O[C@H]1c4oc5ccccc5c4C[C@@]4(O)[C@@H](C2)N(CC2CC2)CC[C@]314
Ke [9]: 0.27 | Ke [13]: 27 | Ke [14]: 48

Oc1ccc2c3c1O[C@H]1C(c4ccccc4)=CC[C@@]4(O)[C@@H](C2)N(CC2CC2)CC[C@]314
Ke [2]: 0.68 | IC50 ratio [4]: 148 | Ke [6]: 1.7 | Ke [7]: 13.5

Oc1ccc2c3c1O[C@H]1C(c4ccc[nH]4)=CC[C@@]4(O)[C@@H](C2)N(CC2CC2)CC[C@]314
Ke [15]: 0.23 | Ratio [3]: 0.03 | IC50 ratio [16]: 89 | Ke [7]: 8.2

Cn1c2c(c3c1[C@@H]1Oc4c(O)ccc5c4[C@@]14CCN(CC1CC1)[C@H](C5)[C@]4(O)C3)CCCC2
Ke [2]: 158 | Ke [6]: 254

Oc1ccc2c3c1O[C@H]1C(c4c[nH]c5ccccc45)=CC[C@@]4(O)[C@@H](C2)N(CC2CC2)CC[C@]314
Ratio [8]: 6 | Ratio [17]: 0.16 | pKi (Mu-type opioid receptor): 9.20 | Ke [18]: 5.1 | IC50 ratio [10]: 189 | Ratio [5]: 0.21 | IC50 ratio [11]: 243 | Ratio [12]: 0.6 | Ke [13]: 1.1 | pKi [19]: 8.21 | Ke [14]: 0.83
